# Measured values as given in ChEMBL document CHEMBL1147241, “Cytotoxic constituents of Isodon rubescens var. lushiensis” (J Nat Prod, 2003).
# Tested on: not listed separately
# Assay: Cytotoxicity against human CA cells by SRB method
# Type: functional, cell-based
# Method in brief: (§1)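 Sulforhodamine B (SRB) assay on CA liver cancer and HeLa cervical cancer cells; cis-platinum as positive control. Optical density recorded as mean ± S; IC50 calculated from OD data.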
row,SMILES,IC50 [µg/mL]
1,C=C1C(=O)[C@]23C[C@H]1CC[C@H]2[C@@]1(CCC[C@@]2(C)CO[C@@H](OC)[C@H]21)COC3=O [LUDONGNIN J],0.09

# Tested on: HeLa
# Assay: Cytotoxicity against human HeLa cells by SRB method
# Type: functional, cell-based
# Method in brief: as §1
row,SMILES,IC50 [µg/mL]
1,C=C1C(=O)[C@]23C[C@H]1CC[C@H]2[C@@]1(CCC[C@@]2(C)CO[C@@H](OC)[C@H]21)COC3=O [LUDONGNIN J],0.7

# Tested on: K562
# Assay: Cytotoxicity against human K562 cells by MTT method
# Type: functional, cell-based
# Method in brief: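 Improved MTT assay on K562 human leukemia cells; cis-platinum as positive control. Optical density recorded as mean ± S; IC50 calculated from OD data.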
row,SMILES,IC50 [µg/mL]
1,CO[C@@H]1OC[C@]2(C)CCC[C@]3(COC(=O)[C@@]45C[C@@H](CC[C@H]43)[C@@H](C)C5=O)[C@H]12 [LUDONGNIN F],> 50
2,C=C1C(=O)[C@]23C[C@H]1C[C@@H](O)[C@H]2[C@@]1(CCC[C@@]2(C)CO[C@@H](OC)[C@H]21)COC3=O,0.87
3,CO[C@H]1OC[C@]2(C)CCC[C@]3(COC(=O)[C@@]45C[C@@H](CC[C@H]43)[C@H](C)C5=O)[C@H]12 [LUDONGNIN H],> 50
4,C[C@H]1C(=O)[C@]23C[C@H]1C[C@@H](O)[C@H]2[C@@]1(CCC[C@@]2(C)COC(=O)[C@H]21)COC3=O [GUIDONGNIN C],> 50
5,C=C1[C@@H]2C[C@@H](O)[C@H]3[C@@]4(CCC[C@@]5(C)COC(=O)[C@H]54)COC(=O)[C@]3(C2)[C@@H]1O [GUIDONGNIN A],0.3
6,C=C1C(=O)[C@]23C[C@H]1CC[C@H]2[C@]1(COC3=O)C2CC[C@@]3(C)COC(O2)[C@H]31 (some centres undefined) [SCULPONEATIN J],0.83
7,C[C@H]1C(=O)[C@]23C[C@H]1CC[C@H]2[C@@]1(CCC[C@@]2(C)COC(=O)[C@H]21)COC3=O [GUIDONGNIN B],> 50
8,CO[C@H]1OC[C@]2(C)CCC[C@]3(COC(=O)[C@@]45C[C@@H](CC[C@H]43)[C@@H](C)C5=O)[C@H]12 [LUDONGNIN I],> 50
9,C=C1C(=O)[C@]23C[C@H]1CC[C@H]2[C@@]1(CCC[C@@]2(C)CO[C@@H](OC)[C@H]21)COC3=O [LUDONGNIN J],0.18
10,C=C1C(=O)[C@]23C[C@H]1C[C@@H](O)[C@H]2[C@@]1(CCC[C@@]2(C)COC(=O)[C@H]21)COC3=O [LUDONGNIN A],0.25
11,C=C1C(=O)[C@]23C[C@H]1C[C@@H](O)[C@H]2[C@@]1(CCC[C@@]2(C)CO[C@H](OC)[C@H]21)COC3=O [ANGUSTIFOLIN],0.23
12,CO[C@@H]1OC[C@]2(C)CCC[C@]3(COC(=O)[C@@]45C[C@@H](CC[C@H]43)[C@H](C)C5=O)[C@H]12 [LUDONGNIN G],> 50
